Kir21 block: inhibitors of mouse Kir2.1 inward-rectifier potassium channel; HEK293-Kir2.1, FluxOR thallium flux fluorescence; active compounds read low; B-score at 10 µM; hit rate 0.85% among 310,000; AID 1672;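 active = fluorescence ratio B-score at or below minus 3 SD of library scores, with starting-brightness B-score within 2 SD, cut at about -4.2 in these data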;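 also: channel flux triggered by added potassium and thallium sulfate stimulus; B-score of peak minus minimum fluorescence over baseline after thallium stimulus; more negative B-score means stronger Kir2.1 block with less thallium influx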
Target sequence (P35561 whole entry, looked up): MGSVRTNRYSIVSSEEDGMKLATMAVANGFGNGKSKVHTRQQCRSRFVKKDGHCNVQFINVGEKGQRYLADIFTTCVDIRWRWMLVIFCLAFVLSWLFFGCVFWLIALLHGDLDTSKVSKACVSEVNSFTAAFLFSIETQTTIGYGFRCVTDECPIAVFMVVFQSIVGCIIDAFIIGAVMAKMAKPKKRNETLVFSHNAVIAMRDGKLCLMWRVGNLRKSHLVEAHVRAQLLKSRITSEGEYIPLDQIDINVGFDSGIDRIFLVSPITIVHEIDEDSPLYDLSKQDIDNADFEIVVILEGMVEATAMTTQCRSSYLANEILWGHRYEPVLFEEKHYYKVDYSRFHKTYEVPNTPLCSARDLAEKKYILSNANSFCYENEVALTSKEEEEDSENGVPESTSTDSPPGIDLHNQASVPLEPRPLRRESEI
hERG protect: compounds protecting human hERG from proarrhythmic drug block; activation (rescue from dofetilide block), less the hit threshold, % at 10 µM; CHO-hERG, FluxOR thallium flux, dofetilide IC70 present; Q12809; hit rate 0.51% among 310,000; AID 1511;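 active = activation above the mean of controls blocked by dofetilide plus 5 SD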;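 also: thallium influx through hERG after potassium depolarization seen as dye fluorescence rise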
KCNQ1 inh: blocks the human KCNQ1 potassium channel; P51787; CHO-K1 KCNQ1, FluxOR thallium flux fluorescence; active compounds read high; B-score at 10 µM; hit rate 1.3% among 310,000; AID 2642;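 active = compounds whose thallium flux B-score, printed positive for inhibition, exceeds three library SD while starting fluorescence stays within three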;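 also: channel opened by potassium depolarization with thallium stimulus after 20 min compound exposure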
KCNK9 block: inhibitors of human KCNK9 two-pore domain potassium channel | B-score at 10 µM | Q9NPC2 | HEK293 KCNK9, FluxOR thallium flux fluorescence; active compounds read low | hit rate 1.2% among 310,000;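 active = ratio B-score over 3 SD below the library mean, with starting fluorescence within 5 SD of its mean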;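 also: negative B-score means less thallium flux so channel inhibition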
KCNQ1 act: potentiates or activates the human KCNQ1 potassium channel; P51787; CHO-K1 KCNQ1, thallium flux FluxOR fluorescence; active compounds read high; B-score at 10 µM; hit rate 0.35% among 310,000;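 active = fluorescence ratio B-score, a plate-corrected score, at least three library SD, with initial intensity B-score within 5 SD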
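Medium – assay buffer, equal DMSO in all wells · Material – CHO-K1 cell line with stable KCNQ1 potassium channel expression · Signal – kinetic FluxOR thallium fluorescence, 10-s 1-Hz baseline, 110-s post-stimulus read · Compound – single concentration per compound, DMSO matched to controls · Schedule – 37 °C overnight plating, 90-min dark dye load, 20-min compound pretreatment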
KCNK3 block: human KCNK3 channel inhibition, primary screen | O14649 | CHO-KCNK3 thallium flux, FluxOR fluorescence; active compounds read low | B-score at 10 µM | hit rate 0.84% among 340,000;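 active = B-score under library mean minus 4 SD, starting fluorescence ratio at most library mean plus 5 SD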;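 also: more negative B-score means stronger inhibition of thallium flux through KCNK3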
An asterisk follows results filed as active; i = inactive; . = no result given. An excerpt weighted towards active compounds, which were near 3.8% of everything screened.

SMILES	Kir21 block	hERG protect	KCNQ1 inh	KCNK9 block	KCNQ1 act	KCNK3 block
CCN(CC)CCn1c2ccccc2c2nc3ccc([N+](=O)[O-])cc3cc21	0.02	-11.3	i	i	i	i
O=[N+]([O-])c1ccc(NCCNS(=O)(=O)c2ccccc2)c(C(F)(F)F)c1	-5.82*	-6.2	i	i	i	i
Cc1nn(-c2ccccc2)nc1C(=O)NNC(=O)c1cccc2ccccc12	0.62	-12.3	i	i	15*	i
C=CCn1c(C)cc(-c2csc(NCC)n2)c1C	-0.3	-12.1	6*	i	i	i
CCOc1ccc(-n2c(SCC(=O)Nc3ccc4c(c3)OCO4)nc3ccccc3c2=O)cc1	-1.03	-7.1	i	i	i	i
CCOc1cc(/C=N/NC(=O)CN2CCCCC2)ccc1OCc1cccc(Cl)c1	-4.68*	-39.3	i	i	i	i
O=C(NC(=S)N1CCOCC1)c1cc2ccccc2o1	-0.2	-14.5	i	i	i	i
COc1ccc(CCNC(=O)CSc2nn(-c3ccccc3)c(=S)s2)cc1OC	-6.58*	-10.9	i	i	i	i
COc1ccc(CCC(C)NCC(C)c2ccccc2)cc1 (stereo not given)	-4.44*	-1.7	i	i	i	i
O=S(=O)(c1cccs1)N1CCN(CCc2ccccc2)CC1	0.42	-3.2	i	i	i	i
O=C(Cn1ncn2c(cc3ccccc32)c1=O)NCCCc1ccccc1	-0.57	-5.6	i	i	i	i
CC1CCN(CCCCOc2ccccc2-c2ccccc2)CC1	-9.65*	-17.6	i	i	i	i
CCN1/C(=C/C=C/C=C/C=C/c2sc3ccccc3[n+]2CC)Sc2ccccc21	0.83	-33.5	i	i	i	i
COc1ccc(OC)c(C(=O)NC2CCSc3ccccc32)c1 (stereo not given)	-0.06	-4.5	i	i	i	i
COc1ccc(C(=O)C/C(=C\C(=O)c2ccc(C)cc2)c2ccccc2)cc1	-1.47	-13.5	6*	i	i	i
N#C/C(=C\c1ccc(O)c([N+](=O)[O-])c1)c1nc2ccccc2s1	0.72	-8.8	6*	i	i	i
Cc1ccc(NC(=O)CSc2ccc(Br)cc2)cc1S(=O)(=O)N1CCOCC1	-0.4	-12.9	i	i	i	i
Cc1ccc(C(=O)Nc2ccccc2Cl)cc1	-0.43	-3.7	i	i	i	i
Cc1ccc(-c2cc(C(=O)N/N=C/c3c(C)nn(-c4ccccc4)c3C)[nH]n2)cc1	0.82	-7.2	13*	i	i	i
Cc1cc(C)cc(C(=O)NC(CC(N)=O)c2ccc(N3CCN(c4ccccc4)CC3)c([N+](=O)[O-])c2)c1 (stereo not given)	1.31	-4.2	i	i	i	i
CCn1c(Cc2ccc(OC)cc2)nnc1SCc1nc2ccccc2c(=O)[nH]1	1.14	-4.1	i	i	i	i
COc1ccc(CNC(=O)c2csc(Cc3ccccc3)n2)cc1	-4.19	-8.6	i	i	i	i
CSc1ccc(CNC(=O)C2CCC(=O)N(Cc3cccc(F)c3)C2)cc1 (stereo not given)	-0.05	-3.5	i	i	i	i
CCc1ccc2c(CN3CCN(S(=O)(=O)c4ccccc4F)CC3)cc(=O)oc2c1	.	.	.	.	.	i
CC(=O)Nc1ccc(OCC(O)Cn2nc(C)nc2C)cc1 (stereo not given)	-0.26	5.5*	i	i	i	i
SMILES	Kir21 block	hERG protect	KCNQ1 inh	KCNK9 block	KCNQ1 act	KCNK3 block
O=C1NC(=S)S/C1=C\c1ccc2ccccc2c1	0.8	35.7*	i	i	49*	i
CC(=O)c1ccccc1OCC(O)CN1CCN(CCN2C(=O)c3cccc4cccc(c34)C2=O)CC1 (stereo not given)	0.9	-20.3	i	i	i	i
CC(C)Sc1nc(C(F)(F)F)cc(=O)n1-c1ccccc1	-4.36*	-13.8	i	i	i	i
COc1ccc(-c2nc(=S)c3ccc4ccccc4c3[nH]2)cc1	0.01	63.3*	i	i	77*	i
COc1ccc(CC(=O)NC2CCSc3ccccc32)c(OC)c1 (stereo not given)	-5.9*	-10.2	i	i	i	i
CC1CCc2c(sc3ncnc(SCC(=O)Nc4ccc(C(=O)O)cc4)c23)C1 (stereo not given)	0.02	-16.9	i	i	i	i
c1ccc(NCc2nc3ccccc3n2CCOc2ccccc2)cc1	-2.84	-4.7	i	i	i	i
C=C(C)CNC(=S)NN=C1c2ccccc2-c2ccccc21	-0.75	22.0*	i	i	i	i
COc1ccc(C(=O)NN/C(C)=C/C(=O)c2ccccc2)cc1	-2.13	9.1*	i	i	i	i
OC1(c2ccc(OC(F)F)cc2)CSC(=Nc2cccnc2)N1C1CC1 (stereo not given)	-0.99	-12.8	i	i	i	i
Cc1cc(C)cc(C(=O)NC(CC(N)=O)c2ccc(N3CCCCCC3)c([N+](=O)[O-])c2)c1 (stereo not given)	1.36	-9.2	7*	i	i	i
CSc1cccc(NC(=O)CC(C)n2ccnc2)c1 (stereo not given)	0.17	-0.3	i	i	i	i
C=CCn1c(C)cc(-c2csc(NC)n2)c1C	.	.	.	.	.	i
Cc1c(NS(C)(=O)=O)cccc1-c1nc2cccnc2s1	-0.49	-10.1	i	i	i	i
CCCC(=O)Nc1cccc(S(=O)(=O)N(C)c2ccccc2)c1	0.39	-8.6	i	i	i	i
NC(=NCCc1c[nH]c2ccccc12)NC(=O)c1ccc(F)cc1	-7.23*	-21.2	i	i	i	i
COc1ccccc1CN(C)C(=O)COC(=O)c1ccc(Cl)nc1	.	.	.	.	.	i
Oc1c(CN2CCOCC2)cc(-c2ccccc2)cc1CN1CCOCC1	-0.63	35.0*	i	i	i	i
O=C(Nc1nccs1)c1c(O)c2cccc3c2n(c1=O)CCC3	-0.84	-4.0	6*	i	i	.
COc1ccc(-n2c(Cc3cccn3C)nnc2SCC(=O)Nc2cccc(NC(C)=O)c2)cc1	0.92	-12.3	i	i	i	i
COc1ccc([N+](=O)[O-])cc1NC(=S)NC(NC(=O)C(c1ccccc1)c1ccccc1)C(Cl)(Cl)Cl (stereo not given)	-0.18	-10.9	14*	i	i	i
COc1ccc(Nc2ncnc3ccc(C)cc23)cc1	-6.05*	1.3	i	i	i	i
COc1ccc(C2C3=C(CC(C)(C)CC3=O)Oc3ncn(CCCn4ccnc4)c(=N)c32)cc1 (stereo not given)	-1.09	-2.6	i	i	i	i

Assay outcomes deposited in PubChem by Johns Hopkins Ion Channel Center.
